Assays:
CAKI-1 = assay: Antiproliferative activity against human CAKI1 cells after 48 hrs; type: functional; conditions: CAKI-1, 48 h
Outline: (§1)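 NCI 60-cell screen. Cells were grown in RPMI 1640 with 5% FBS and 2 mM L-glutamine, then plated at 5,000–40,000 cells/well according to doubling time and preincubated for 24 h at 37 °C in 5% CO2. Compounds were dissolved in DMSO at 400× the top final concentration and tested at five 10-fold dilutions from 10−4 to 10−8 M for 48 h. Growth was read spectrophotometrically; GI50 is 50% net protein reduction.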

PC-3 = assay: Antiproliferative activity against human PC3 cells after 48 hrs; type: functional; conditions: PC-3, 48 h; outline: as §1
[1] = Antiproliferative activity against human […] cells after 48 hrs; type: functional; outline: as §1
OVCAR-4 = assay: Antiproliferative activity against human OVCAR4 cells after 48 hrs; type: functional; conditions: OVCAR-4, 48 h; outline: as §1
U-251 = assay: Antiproliferative activity against human U251 cells after 48 hrs; type: functional; conditions: U-251, 48 h
Outline: (§2)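 NCI 60-cell-line screen. Lines grown in RPMI 1640 with 5% fetal bovine serum and 2 mM L-glutamine, plated at 5,000–40,000 cells/well according to doubling time, left 24 h at 37 °C in 5% CO2. Drug stocks in DMSO at 400-fold the top final concentration. Five 10-fold dilutions, 10−4 to 10−8 M, incubated 48 h. Growth read spectrophotometrically as net protein; GI50 taken as 50% reduction.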

UO-31 = assay: Antiproliferative activity against human UO31 cells after 48 hrs; type: functional; conditions: UO-31, 48 h; outline: as §2
HCT-116 = assay: Antiproliferative activity against human HCT116 cells after 48 hrs; type: functional; conditions: HCT-116, 48 h; outline: as §1
COLO 205 = assay: Antiproliferative activity against human COLO205 cells after 48 hrs; type: functional; conditions: COLO 205, 48 h; outline: as §1
SK-MEL-2 = assay: Antiproliferative activity against human SKMEL2 cells after 48 hrs; type: functional; conditions: SK-MEL-2, 48 h; outline: as §1
LOX IMVI = assay: Antiproliferative activity against human LOXIMVI cells after 48 hrs; type: functional; outline: as §1
NCI-H322M = assay: Antiproliferative activity against human NCI-H322M cells after 48 hrs; type: functional; outline: as §1
HCT-15 = assay: Antiproliferative activity against human HCT15 cells after 48 hrs; type: functional; conditions: Homo sapiens, HCT-15, 48 h; outline: as §1
UACC-62 = assay: Antiproliferative activity against human UACC62 cells after 48 hrs; type: functional; conditions: UACC-62, 48 h; outline: as §2
OVCAR-5 = assay: Antiproliferative activity against human OVCAR5 cells after 48 hrs; type: functional; conditions: OVCAR-5, 48 h; outline: as §1
NCI-H460 = assay: Antiproliferative activity against human NCI-H460 cells after 48 hrs; type: functional; conditions: NCI-H460, 48 h; outline: as §1
MCF7 = assay: Antiproliferative activity against human MCF7 cells after 48 hrs; type: functional, cell-based; conditions: MCF7, 48 h
SK-MEL-28 = assay: Antiproliferative activity against human SKMEL28 cells after 48 hrs; type: functional; conditions: SK-MEL-28, 48 h; outline: as §1
MDA-MB-231 = assay: Antiproliferative activity against human MDA-MB-231 cells after 48 hrs; type: functional; conditions: MDA-MB-231, 48 h; outline: as §1
CCRF-CEM = assay: Antiproliferative activity against human CCRF-CEM cells after 48 hrs; type: functional; outline: as §1
KM12 = assay: Antiproliferative activity against human KM12 cells after 48 hrs; type: functional; conditions: Homo sapiens, KM12, 48 h; outline: as §1
786-0 = assay: Antiproliferative activity against human 786-0 cells after 48 hrs; type: functional; conditions: 786-0, 48 h; outline: as §1
NCI-H522 = assay: Antiproliferative activity against human NCI-H522 cells after 48 hrs; type: functional; conditions: NCI-H522, 48 h; outline: as §1
SK-MEL-5 = assay: Antiproliferative activity against human SKMEL5 cells after 48 hrs; type: functional; conditions: SK-MEL-5, 48 h; outline: as §1
SNB-19 = assay: Antiproliferative activity against human SNB19 cells after 48 hrs; type: functional; conditions: SNB-19, 48 h; outline: as §1
NCI-H226 = assay: Antiproliferative activity against human NCI-H226 cells after 48 hrs; type: functional; conditions: NCI-H226, 48 h; outline: as §1
Malme-3M = assay: Antiproliferative activity against human MALME3M cells after 48 hrs; type: functional; outline: as §1
SF-295 = assay: Antiproliferative activity against human SF295 cells after 48 hrs; type: functional; conditions: SF-295, 48 h; outline: as §1
RXF 393 = assay: Antiproliferative activity against human RXF393 cells after 48 hrs; type: functional; conditions: RXF 393, 48 h; outline: as §1
MDA-MB-435 = assay: Antiproliferative activity against human MDA-MB-435 cells after 48 hrs; type: functional; conditions: Homo sapiens, MDA-MB-435, 48 h; outline: as §1
DU-145 = assay: Antiproliferative activity against human DU145 cells after 48 hrs; type: functional; conditions: DU-145, 48 h; outline: as §1
OVCAR-3 = assay: Antiproliferative activity against human OVCAR-3 cells after 48 hrs; type: functional; conditions: OVCAR-3, 48 h; outline: as §1
ACHN = assay: Antiproliferative activity against human ACHN cells after 48 hrs; type: functional; outline: as §1
[2] = read-out: Log LC50 (the source's name) (converted)

CCCCCCCCCCCCCCN[C@@H](CO)Cc1ccccc1 showed a GI50 (CAKI-1) of 1.66 µM, a CC50 (CAKI-1; [2]) of 5.62 µM and a TGI (CAKI-1; read-out: Log TGI (converted)) of 3.09 µM. The GI50 (PC-3) was 1.62 µM, the LC50 (PC-3) was 5.62 µM and the TGI (PC-3; read-out: Log TGI (converted)) was 2.82 µM. The GI50 [1] was 4.68 µM, the LC50 [1] was 45.7 µM and the TGI ([1]; read-out: Log TGI (converted)) was 17 µM. It also gave a GI50 (OVCAR-4) of 1.91 µM, an LC50 (OVCAR-4) of 6.31 µM and a TGI (OVCAR-4; read-out: Log TGI (converted)) of 3.47 µM. The GI50 (U-251) was 1.74 µM, the TGI (U-251; read-out: Log TGI (converted)) was 3.24 µM and the GI50 (UO-31) was 4.37 µM. The LC50 (UO-31) was greater than 100 µM, the TGI (UO-31; read-out: Log TGI (converted)) was 21.4 µM and the GI50 (HCT-116) was 2.04 µM. The LC50 (HCT-116) was 6.76 µM, the TGI (HCT-116; read-out: Log TGI (converted)) was 3.72 µM and the GI50 (COLO 205) was 1.66 µM. For the same molecule, the CC50 (COLO 205; [2]) was 6.03 µM, the TGI (COLO 205; read-out: Log TGI (converted)) was 3.16 µM and the GI50 (SK-MEL-2) was 2.69 µM. It also gave an LC50 (SK-MEL-2) greater than 100 µM, a TGI (SK-MEL-2; read-out: Log TGI (converted)) of 5.5 µM and a GI50 (LOX IMVI) of 1.58 µM. The LC50 (LOX IMVI) was 5.75 µM, the TGI (LOX IMVI; read-out: Log TGI (converted)) was 3.02 µM and the GI50 (NCI-H322M) was 2 µM. It also gave a CC50 (NCI-H322M; [2]) of 7.41 µM, a TGI (NCI-H322M; read-out: Log TGI (converted)) of 3.89 µM and a GI50 (HCT-15) of 1.7 µM. For the same molecule, the LC50 (HCT-15) was 5.89 µM, the TGI (HCT-15; read-out: Log TGI (converted)) was 3.16 µM and the GI50 (UACC-62) was 2 µM. For the same molecule, the LC50 (UACC-62) was 7.94 µM, the TGI (UACC-62; read-out: Log TGI (converted)) was 3.98 µM and the GI50 (OVCAR-5) was 2.4 µM. The CC50 (OVCAR-5; [2]) was 15.8 µM, the TGI (OVCAR-5; read-out: Log TGI (converted)) was 5.5 µM and the GI50 (NCI-H460) was 1.82 µM. It also gave a CC50 (NCI-H460; [2]) of 6.17 µM, a TGI (NCI-H460; read-out: Log TGI (converted)) of 3.39 µM and a GI50 (MCF7) of 1.74 µM. The LC50 (MCF7) was 6.03 µM, the TGI (MCF7; read-out: Log TGI (converted)) was 3.24 µM and the GI50 (SK-MEL-28) was 1.91 µM. The LC50 (SK-MEL-28) was 6.31 µM, the TGI (SK-MEL-28; read-out: Log TGI (converted)) was 3.47 µM and the GI50 (MDA-MB-231) was 2 µM. The LC50 (50% lethal concentration) (MDA-MB-231) was 6.61 µM, the TGI (MDA-MB-231; read-out: Log TGI (converted)) was 3.63 µM and the GI50 (CCRF-CEM) was 1.74 µM. It also gave a CC50 (CCRF-CEM; [2]) of 7.76 µM, a TGI (CCRF-CEM; read-out: Log TGI (converted)) of 3.72 µM and a GI50 (KM12) of 1.86 µM. The CC50 (KM12; [2]) was 6.17 µM, the TGI (KM12; read-out: Log TGI (converted)) was 3.39 µM and the GI50 (786-0) was 1.82 µM. It also gave a CC50 (786-0; [2]) of 5.89 µM, a TGI (786-0; read-out: Log TGI (converted)) of 3.24 µM and a GI50 (NCI-H522) of 2.09 µM. For the same molecule, the TGI (NCI-H522; read-out: Log TGI (converted)) was 3.98 µM, the GI50 (SK-MEL-5) was 1.78 µM and the CC50 (SK-MEL-5; [2]) was 6.03 µM. The TGI (SK-MEL-5; read-out: Log TGI (converted)) was 3.24 µM, the GI50 (SNB-19) was 1.7 µM and the CC50 (SNB-19; [2]) was 5.89 µM. For the same molecule, the TGI (SNB-19; read-out: Log TGI (converted)) was 3.16 µM, the GI50 (NCI-H226) was 1.91 µM and the TGI (NCI-H226; read-out: Log TGI (converted)) was 3.8 µM. It also gave a GI50 (Malme-3M) of 2 µM, an LC50 (Malme-3M) of 6.31 µM and a TGI (Malme-3M; read-out: Log TGI (converted)) of 3.55 µM. It also gave a GI50 (SF-295) of 1.78 µM, an LC50 (SF-295) of 6.17 µM and a TGI (SF-295; read-out: Log TGI (converted)) of 3.31 µM. The GI50 (RXF 393) was 1.7 µM, the CC50 (RXF 393; [2]) was 6.92 µM and the TGI (RXF 393; read-out: Log TGI (converted)) was 3.47 µM. The GI50 (MDA-MB-435) was 1.74 µM, the LC50 (MDA-MB-435) was 5.62 µM and the TGI (MDA-MB-435; read-out: Log TGI (converted)) was 3.16 µM. For the same molecule, the GI50 (DU-145) was 1.45 µM, the CC50 (DU-145; [2]) was 6.03 µM and the TGI (DU-145; read-out: Log TGI (converted)) was 3.09 µM. The GI50 (OVCAR-3) was 1.66 µM, the LC50 (OVCAR-3) was 5.5 µM and the TGI (OVCAR-3; read-out: Log TGI (converted)) was 3.02 µM. It also gave a GI50 (ACHN) of 1.7 µM, a CC50 (ACHN; [2]) of 5.89 µM and a TGI (ACHN; read-out: Log TGI (converted)) of 3.16 µM.
